Numbered stars: 1 amine (or outer) side, 2 acyl side, 3 side chain; on linkers, the order of the positions; unused ones are H or OH. Bridge positions count the residues as written; N and C are the ends. Square brackets hold non-standard residues; d marks the D form. Peptide text beside a SMILES is read from it. Trimesoyl = O=C(c1cc(C(=O)[*:2])cc(C(=O)[*:3])c1)[*:1]; Phe(4-F) = N[C@@H](Cc1ccc(F)cc1)C(=O)O; 2Nal = N[C@@H](Cc1ccc2ccccc2c1)C(=O)O; d2Nal = N[C@H](Cc1ccc2ccccc2c1)C(=O)O; X1 = CCCCCCC[C@H](N[*:1])C(=O)[*:2]; Phg = N[C@H](C(=O)O)c1ccccc1; dNle = CCCC[C@@H](N)C(=O)O; Nle = CCCC[C@H](N)C(=O)O; Orn = NCCC[C@H](N)C(=O)O; Dap = NC[C@H](N)C(=O)O; X2 = C(C[*:1])C[*:2]; βAla = NCCC(=O)O

Results on twelve molecules are retold here after ChEMBL document CHEMBL4842360, “Discovery of a Bicyclic Peptidyl Pan-Ras Inhibitor” (J Med Chem, 2021).

Series [1] relates to NCI-H1299. Description: Induction of apoptosis in human NCI-H1299 cells by MTT assay. Type of series: functional, cell-based. (In general: Tetrazolium assays rely on reduction of a dye to a coloured formazan, in cell work by metabolically active cells.)
Series [2] deals with GTPase KRas (Homo sapiens, UniProt P01116, G12D). Description: Binding affinity to recombinant human KRAS G12D mutant incubated for 0.5 hrs by ELISA. For orientation: In an ELISA, binding on a coated surface is turned into a signal by an enzyme label.
The subject of the next series is PANC-1. The series is described as follows: Antitumor activity against human PANC-1 cells xenografted in BALB/c mouse assessed as inhibition of cell growth at 40 mg/kg, iv administered once every 2 days for 4 weeks. The class given is functional. Conditions: PANC-1, iv, 672 h, read-out: GI; call rule not given here.
In series [3] the test system is NCI-H358. Description: Antiproliferative activity against human NCI-H358 cells incubated for 96 hrs by MTT assay. Type of series: functional, cell-based. Summed up: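 H358 cells at 5,000/well, grown overnight, treated with serially diluted peptide (0–40 μM) in 10% FBS medium for 96 h at 37 °C. MTT added for 4 h, formazan solubilized overnight in SDS-HCl, absorbance read at 570 nm.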

Series [4] addresses T1, GTPase KRas (Homo sapiens, UniProt P01116, G12V). The series is described as follows: Inhibition of GPPNP bound KRAS G12V mutant (unknown origin) assessed as reduction in KRAS/GST-fused Raf RBD interaction incubated for 2 hrs by HTRF assay. A general note: TR-FRET usually uses a lanthanide donor and a delayed reading to cut background.
Series [5] deals with NCI-H1299. Description: Induction of apoptosis in human NCI-H1299 cells incubated for 24 hrs by MTT assay. Type of series: functional, cell-based. Conditions: NCI-H1299, 24 h.
Series [6] can be described thus: Drug localization in cytosol of human HeLa cells assessed as mean fluorescence intensity at 5 uM incubated for 2 hrs by flow cytometry relative to relative to extracellular concentration. The class given is ADME, subcellular.
For series [7], the system named is NCI-H358. Description: Antiproliferative activity against human NCI-H358 cells incubated for 96 hrs by Celltiter-Glo assay. The class given is functional, cell-based. Particulars: Homo sapiens, NCI-H358, 96 h; read-out: EC50.
For series [8], the target named is T1, GTPase KRas. Description: biochemical.
Where [9] appears, read: Homo sapiens, NCI-H358, 96 h, read-out: EC50.

T1 sequence (P01116 whole entry G12V, the tested form may be a part): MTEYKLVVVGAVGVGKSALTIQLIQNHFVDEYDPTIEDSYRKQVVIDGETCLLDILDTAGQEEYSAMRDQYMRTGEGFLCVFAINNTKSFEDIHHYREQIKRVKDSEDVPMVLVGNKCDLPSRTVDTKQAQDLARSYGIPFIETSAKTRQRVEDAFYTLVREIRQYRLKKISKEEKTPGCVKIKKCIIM
Sequence of GTPase KRas (Homo sapiens, UniProt P01116, G12D) (P01116 whole entry G12D): as the sequence (P01116 whole entry G12V, the tested form may be a part) above, with V12D counted along it

In general, EC50 refers to the midpoint of the concentration-response curve. `CCCC[C@H]1NC(=O)[C@H](Cc2ccc(F)cc2)NC(=O)[C@H](CCCNC(=N)N)NC(=O)[C@@H](Cc2ccc3ccccc3c2)NC(=O)[C@H](CCCNC(=N)N)NC(=O)[C@H](CCCNC(=N)N)NC(=O)[C@H](CCCNC(=N)N)NC(=O)[C@@H](C)NC(=O)[C@H]([C@@H](C)O)NC(=O)[C@H](Cc2c[nH]c3ccccc23)NC(=O)[C@H](CCC(N)=O)NC1=O` (cyclo(WT[dA]RRR[d2Nal]R[Phe(4-F)][dNle]Q)) came in with an EC50 in the series on NCI-H1299 [1] of 3 µM.

One may read the Kd as the concentration at which binding is half-saturated. Take `CCCCCCC[C@@H]1NC(=O)[C@@H]2CSCCCSC[C@H](NC(=O)[C@H](Cc3c[nH]c4ccccc34)NC(=O)[C@@H]3CCCN3C(=O)[C@H](CC(=O)O)NC(=O)[C@H](Cc3ccc(F)cc3)NC(=O)[C@H](CO)NC1=O)C(=O)NCCC(=O)N1CCC[C@H]1C(=O)N[C@@H](CCCC)C(=O)N2` (cyclo(C[X1]S[Phe(4-F)]DPWC[βAla]P[Nle]); linker 1-8 via X2): the Kd on GTPase KRas [2] stood at 0.022 µM. In the series with PANC-1, the inhibition in vivo at 40 mg/kg came to 65%.

For the molecule `C[C@@H]1NC(=O)[C@@H](Cc2ccccc2)NC(=O)[C@@H]2CCCCNC(=O)c3cc(cc(c3)C(=O)N[C@H](Cc3ccc4ccccc4c3)C(=O)N[C@@H](CO)C(=O)N[C@@H](CCC(N)=O)C(=O)N[C@H](Cc3ccc4ccccc4c3)C(=O)N[C@@H](c3ccccc3)C(=O)N2)C(=O)NC[C@@H](C(=O)N[C@@H](CCN)CC(=O)N[C@H](CC(N)=O)C(=O)N[C@H](Cc2ccc(O)cc2)C(=O)N[C@@H](C(N)=O)[C@H](C)O)NC(=O)[C@H](CCCNC(=N)N)NC(=O)[C@@H](CCCNC(=N)N)NC1=O`, in the series on NCI-H358 [3] (nci-h358), the EC50 entry is “Not Active”.

For `C[C@@H]1NC(=O)[C@@H](Cc2ccccc2)NC(=O)[C@@H]2CCCCNC(=O)c3cc(cc(c3)C(=O)N[C@H](Cc3ccc4ccccc4c3)C(=O)N[C@@H](CO)C(=O)N[C@@H](CCC(N)=O)C(=O)N[C@H](Cc3ccc4ccccc4c3)C(=O)N[C@@H](c3ccccc3)C(=O)N2)C(=O)NC[C@@H](C(=O)N[C@@H](CCN)CC(=O)N[C@H](CCCNC(=N)N)C(=O)N[C@@H](Cc2ccc(F)cc2)C(=O)N[C@H](C)C(=O)N[C@@H](CCCCN)C(N)=O)NC(=O)[C@H](CCCNC(=N)N)NC(=O)[C@@H](CCCNC(=N)N)NC1=O`, the EC50 in the series on NCI-H358 [3] (setting [9]) was 17 µM.

Regarding `C[C@@H]1NC(=O)[C@@H](Cc2ccccc2)NC(=O)[C@@H]2CCCCNC(=O)c3cc(cc(c3)C(=O)N[C@H](Cc3ccc4ccccc4c3)C(=O)N[C@@H](CO)C(=O)N[C@@H](CCC(N)=O)C(=O)N[C@H](Cc3ccc4ccccc4c3)C(=O)N[C@@H](c3ccccc3)C(=O)N2)C(=O)NC[C@@H](C(=O)N[C@@H](CCC(=O)O)C(=O)N[C@@H](Cc2cnc[nH]2)C(=O)N2CCC[C@@H]2C(=O)N[C@H](Cc2ccc(O)cc2)C(=O)N[C@@H](CCCCN)C(N)=O)NC(=O)[C@H](CCCNC(=N)N)NC(=O)[C@@H](CCCNC(=N)N)NC1=O`, the EC50 entry in the series with NCI-H358 [3] (nci-h358) is listed as “Not Active”.

With `CC(C)[C@@H](NC(=O)C[C@H](CCN)NC(=O)[C@@H]1CNC(=O)c2cc3cc(c2)C(=O)N[C@H](Cc2ccc4ccccc4c2)C(=O)N[C@@H](CO)C(=O)N[C@@H](CCC(N)=O)C(=O)N[C@H](Cc2ccc4ccccc4c2)C(=O)N[C@@H](c2ccccc2)C(=O)N[C@@H](CCCCNC3=O)C(=O)N[C@H](Cc2ccccc2)C(=O)N[C@@H](C)C(=O)N[C@H](CCCNC(=N)N)C(=O)N[C@@H](CCCNC(=N)N)C(=O)N1)C(=O)N[C@H](C)CC(=O)N[C@H](Cc1c[nH]c2ccccc12)C(=O)NCCC(N)=O`, the EC50 result with NCI-H358 [3] (nci-h358) is given as “Not Active”.

For `C[C@H](NC(=O)[C@@H]1CNC(=O)c2cc3cc(c2)C(=O)N[C@H](Cc2ccc4ccccc4c2)C(=O)N[C@@H](CO)C(=O)N[C@@H](CCC(N)=O)C(=O)N[C@H](Cc2ccc4ccccc4c2)C(=O)N[C@@H](c2ccccc2)C(=O)N[C@@H](CCCCNC3=O)C(=O)N[C@H](Cc2ccccc2)C(=O)N[C@@H](C)C(=O)N[C@H](CCCNC(=N)N)C(=O)N[C@@H](CCCNC(=N)N)C(=O)N1)C(=O)N[C@H](CCCNC(=N)N)C(=O)N[C@H](Cc1ccccc1)C(=O)N[C@@H](Cc1ccc(F)cc1)C(N)=O`, the EC50 with NCI-H358 [3] (setting [9]) is 19 µM.

One may read the IC50 as the concentration that gives 50% inhibition. On to `CC[C@@H](C)[C@@H]1NC(=O)[C@H](Cc2cn(CCc3c(C)[nH]c4cc(Cl)cc(Cl)c34)nn2)NC(=O)[C@@H](CC(N)=O)NC(=O)[C@H](CCCNC(=N)N)NC(=O)[C@H](Cc2ccccc2)NC(=O)[C@@H](CC(C)C)NC(=O)[C@@H](C)NC(=O)c2cc3cc(c2)C(=O)NC[C@@H](C(N)=O)NC(=O)[C@H](CCCNC(=N)N)NC(=O)[C@H](CCCNC(=N)N)NC(=O)[C@H](CCCNC(=N)N)NC(=O)[C@H](CCCNC(=N)N)NC(=O)[C@H](Cc2ccc4ccccc4c2)NC(=O)[C@H](Cc2ccccc2)NC(=O)C(CCCCNC3=O)NC(=O)[C@H](CC(=O)O)NC1=O` (some centres not stated), for which the IC50 on GTPase KRas [4] was determined as 3.4 µM. This molecule also returned an EC50 in the series with NCI-H1299 [5] of 8 µM.

Turning to `CC(C)C[C@@H](NC(=O)[C@H](CCC(N)=O)NC(=O)CNC(=O)[C@@H]1CNC(=O)c2cc3cc(c2)C(=O)N[C@H](Cc2ccc4ccccc4c2)C(=O)N[C@@H](CO)C(=O)N[C@@H](CCC(N)=O)C(=O)N[C@H](Cc2ccc4ccccc4c2)C(=O)N[C@@H](c2ccccc2)C(=O)N[C@@H](CCCCNC3=O)C(=O)N[C@H](Cc2ccccc2)C(=O)N[C@@H](C)C(=O)N[C@H](CCCNC(=N)N)C(=O)N[C@@H](CCCNC(=N)N)C(=O)N1)C(=O)N[C@H](CCCNC(=N)N)C(=O)N[C@@H](CCCCN)C(N)=O`, the EC50 result in the series with NCI-H358 [3] (nci-h358) is “Not Active”.

`N=C(N)NCCC[C@@H]1NC(=O)[C@H](Cc2ccc3ccccc3c2)NC(=O)[C@@H](Cc2ccccc2)NC(=O)[C@H](Cc2ccccc2)NC(=O)[C@H](CCC(N)=O)NC(=O)[C@@H](CCCNC(=N)N)NC(=O)[C@H](CCCNC(=N)N)NC(=O)[C@@H](CCCNC(=N)N)NC1=O` (cyclo([2Nal]R[dR]R[dR]QF[dF])): the Drug uptake in [6] was determined as 120%.

`C[C@@H]1NC(=O)[C@@H](Cc2ccccc2)NC(=O)[C@@H]2CCCCNC(=O)c3cc(cc(c3)C(=O)N[C@H](Cc3ccc4ccccc4c3)C(=O)N[C@@H](CO)C(=O)N[C@@H](CCC(N)=O)C(=O)N[C@H](Cc3ccc4ccccc4c3)C(=O)N[C@@H](c3ccccc3)C(=O)N2)C(=O)NC[C@@H](C(=O)N[C@@H](CCCN)C(=O)N[C@H](CCCNC(=N)N)C(=O)N[C@@H](Cc2ccc(F)cc2)C(=O)N[C@H](C)C(=O)N[C@@H](CCCCN)C(N)=O)NC(=O)[C@H](CCCNC(=N)N)NC(=O)[C@@H](CCCNC(=N)N)NC1=O` ([d2Nal]SQ[d2Nal][Phg]K[dF]A[dR]R[Dap][Orn][dR][Phe(4-F)][dA]K-NH2; linker N-6-11 via Trimesoyl): in series [6], the Drug uptake result was “Active”.

Consider `C[C@@H]1NC(=O)[C@@H](Cc2ccccc2)NC(=O)[C@@H]2CCCCNC(=O)c3cc(cc(c3)C(=O)N[C@H](Cc3ccc4ccccc4c3)C(=O)N[C@@H](CO)C(=O)N[C@@H](CCC(N)=O)C(=O)N[C@H](Cc3ccc4ccccc4c3)C(=O)N[C@@H](c3ccccc3)C(=O)N2)C(=O)NC[C@@H](C(=O)NCCC(=O)NCCC(=O)NC(CCCCN)C(N)=O)NC(=O)[C@H](CCCNC(=N)N)NC(=O)[C@@H](CCCNC(=N)N)NC1=O` (some centres not stated), for which the EC50 in the series on NCI-H358 [3] (setting [9]) was found to be 29 µM; in the series with NCI-H358 [7], 22 µM. Moreover, in [6], the Drug uptake entry is on record as “Active”. At GTPase KRas [8], the affinity, expressed as Kd, was 0.14 µM.
